Assay results reported in ChEMBL document CHEMBL1139875, “Discovery of 4-aminobutyric acid derivatives possessing anticonvulsant and antinociceptive activities: a hybrid pharmacophore approach” (2007).
Active and inactive are the calls of the source. The calls are words filed in the database; no cut-off is given here.

Tests used:
Rattus norvegicus [1] = experiment: Anti-cold allodynia effect in Sprague-Dawley rat SNL model assessed as duration of paw withdrawal 100 mg/kg, ip after 1 hrs; format: functional; details: route intraperitoneal
How it was run: (§1)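 Left L5 spinal nerve ligation under pentobarbital (65 mg/kg i.p.). Allodynic rats dosed i.p. 100 mg/kg, vehicle 30% v/v PEG 400 in water. Acetone (100-200 µL) misted onto midplantar affected paw after 10 min acclimatization; paw withdrawal duration, mean of three samples at least 3 min apart; n = 4 rats.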

Rattus norvegicus [2] = experiment: Effect on spontaneous pain in Sprague-Dawley rat SNL model assessed as duration of paw withdrawal at 100 mg/kg, ip after 2.5 hrs; format: functional; details: route intraperitoneal
How it was run: (§2)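 Rats underwent left L5 spinal nerve ligation (Kim and Chung) under i.p. pentobarbital (65 mg/kg). Spontaneous pain is recorded for 5 min after 10 min acclimatization, as cumulative duration the ipsilateral paw is lifted, excluding locomotor lifts. Dosing is 100 mg/kg i.p. in 30% v/v PEG 400/water, with testing at 0.5–2.5 h. Four rats, mean ± SEM versus predrug, one-way ANOVA with Bonferroni.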

Rattus norvegicus [3] = experiment: Anti-dynamic allodynia effect in Sprague-Dawley rat SNL model assessed as latency to paw withdrawal 100 mg/kg, ip after 2 hrs; format: functional; details: route intraperitoneal
How it was run: (§3)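 Left L5 spinal nerve ligation rats, tested preoperatively and 9 days postoperatively, then given 100 mg/kg i.p. (vehicle 30% v/v PEG 400 in water). After 10 min acclimatization, plantar surface of affected paw stroked mildly with a cotton-bud; paw lift response recorded. n = 4; retested 0.5-2.5 h post-dose.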

Mus musculus [4] = experiment: Anticonvulsant activity in Swiss Albino mouse at 300 mg/kg, ip after 0.5 hr by scPTZ test; format: functional, organism-based; set-up: dose 300 mg/kg
How it was run: (§4)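 Mice (Swiss, 20-25 g) given i.p. doses of 30, 100 and 300 mg/kg under ADD program protocols, three per group, examined at 0.5 and 4 h in MES, scPTZ, scSTY or scPIC seizure tests. Value is the minimum dose protecting half or more of the mice.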

Rattus norvegicus [5] = experiment: Anti-cold allodynia effect in Sprague-Dawley rat SNL model assessed as duration of paw withdrawal 100 mg/kg, ip after 2 hrs; format: functional; details: route intraperitoneal; how it was run: as §1
Rattus norvegicus [6] = experiment: Effect on spontaneous pain in Sprague-Dawley rat CCI model assessed as duration of paw withdrawal at 100 mg/kg, ip after 2 hrs; format: functional; details: route intraperitoneal
How it was run: (§5)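 Unilateral CCI of sciatic nerve (Bennett and Xie) in Sprague-Dawley rats under i.p. pentobarbital sodium (65 mg/kg). Spontaneous pain is scored over 5 min after 10 min acclimatization, as cumulative time the ipsilateral paw is held off the floor. Paw lifts from locomotion or repositioning are excluded. Drug is given at 100 mg/kg i.p. with 30% v/v PEG 400 vehicle. Mean ± SEM, n = 4, compared with predrug by ANOVA/Bonferroni.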

Rattus norvegicus [7] = experiment: Effect on spontaneous pain in Sprague-Dawley rat CCI model assessed as duration of paw withdrawal at 100 mg/kg, ip after 1.5 hrs; format: functional; details: route intraperitoneal; how it was run: as §5
Rattus norvegicus [8] = experiment: Anti-dynamic allodynia effect in Sprague-Dawley rat SNL model assessed as latency to paw withdrawal 100 mg/kg, ip after 1.5 hrs; format: functional; details: route intraperitoneal; how it was run: as §3
Rattus norvegicus [9] = experiment: Anti-dynamic allodynia effect in Sprague-Dawley rat SNL model assessed as latency to paw withdrawal 100 mg/kg, ip after 0.5 hr; format: functional; details: route intraperitoneal; how it was run: as §3
Mus musculus [10] = experiment: Analgesic activity in Swiss Albino mouse assessed as number of acetic acid-induced writhing per 30 min after 100 mg/kg, ip; format: functional; details: route intraperitoneal
How it was run: (§6)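 Mice in groups of six dosed i.p. at 100 mg/kg, controls receiving 30% v/v PEG 400 in water. Writhing induced by i.p. 0.1 mL of 3% v/v acetic acid 1 h after drug. Writhes (abdominal stretch with at least one hind limb extended) counted over 30 min; % inhibition calculated. Mean ± SEM, Student's t test.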

Rattus norvegicus [11] = experiment: Effect on spontaneous pain in Sprague-Dawley rat CCI model assessed as duration of paw withdrawal at 100 mg/kg, ip after 1 hr; format: functional; details: route intraperitoneal
How it was run: (§7)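 CCI rats (n = 4) dosed 100 mg/kg i.p. (vehicle 30% v/v PEG 400 in water). After 10 min acclimatization in a cage 5 cm above ground, cumulative time the ipsilateral paw was held off the floor over 5 min recorded, excluding locomotion lifts. Mean ± SEM; ANOVA/Bonferroni versus predrug.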

Mus musculus [12] = experiment: Anticonvulsant activity in Swiss Albino mouse at 300 mg/kg, ip after 0.5 hr by scSTY test; format: functional, organism-based; set-up: dose 300 mg/kg; how it was run: as §4
Rattus norvegicus [13] = experiment: Anti-dynamic allodynia effect in Sprague-Dawley rat SNL model assessed as latency to paw withdrawal 100 mg/kg, ip after 2.5 hrs; format: functional; details: route intraperitoneal; how it was run: as §3
Rattus norvegicus [14] = experiment: Effect on spontaneous pain in Sprague-Dawley rat SNL model assessed as duration of paw withdrawal at 100 mg/kg, ip after 2 hrs; format: functional; details: route intraperitoneal; how it was run: as §2
Mus musculus [15] = experiment: Anticonvulsant activity in Swiss Albino mouse at 300 mg/kg, ip after 4 hrs by MES test; format: functional, organism-based; set-up: dose 300 mg/kg; how it was run: as §4
Rattus norvegicus [16] = experiment: Effect on spontaneous pain in Sprague-Dawley rat SNL model assessed as duration of paw withdrawal at 100 mg/kg, ip after 1 hr; format: functional; details: route intraperitoneal; how it was run: as §2
Mus musculus [17] = experiment: Neurotoxicity in Swiss Albino mouse at 300 mg/kg, ip after 0.5 hr by rotarod test; format: functional, organism-based; set-up: dose 300 mg/kg
How it was run: (§8)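 Swiss mice (20-25 g) are trained on an accelerating rotorod (10 rpm, 3.2 cm rod), then injected i.p. at 30, 100 or 300 mg/kg, with three per group. Neurotoxicity means failure to keep equilibrium for at least 1 min in each of three trials, checked at 0.5 and 4 h. The value reported is the minimum dose affecting half or more of the mice.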

Mus musculus [18] = experiment: Anticonvulsant activity in Swiss Albino mouse at 300 mg/kg, ip after 4 hrs by scPIC test; format: functional, organism-based; set-up: dose 300 mg/kg; how it was run: as §4
Rattus norvegicus [19] = experiment: Anti-cold allodynia effect in Sprague-Dawley rat SNL model assessed as duration of paw withdrawal 100 mg/kg, ip after 1.5 hrs; format: functional; details: route intraperitoneal; how it was run: as §1
Mus musculus [20] = experiment: Anticonvulsant activity in Swiss Albino mouse at 300 mg/kg, ip after 0.5 hr by MES test; format: functional, organism-based; set-up: dose 300 mg/kg; how it was run: as §4
Rattus norvegicus [21] = experiment: Effect on spontaneous pain in Sprague-Dawley rat SNL model assessed as duration of paw withdrawal at 100 mg/kg, ip after 0.5 hr; format: functional; details: route intraperitoneal; how it was run: as §2
Mus musculus [22] = experiment: Anticonvulsant activity in Swiss Albino mouse at 300 mg/kg, ip after 4 hrs by scSTY test; format: functional, organism-based; set-up: dose 300 mg/kg; how it was run: as §4
Rattus norvegicus [23] = experiment: Antihyperalgesic effects in Sprague-Dawley rat CCI model assessed as duration of paw withdrawal at 100 mg/kg, ip after 2.5 hrs; format: functional; details: route intraperitoneal
Rattus norvegicus [24] = experiment: Antihyperalgesic effects in Sprague-Dawley rat CCI model assessed as duration of paw withdrawal at 100 mg/kg, ip after 2 hrs; format: functional; details: route intraperitoneal
Rattus norvegicus [25] = experiment: Antihyperalgesic effects in Sprague-Dawley rat CCI model assessed as duration of paw withdrawal at 100 mg/kg, ip after 1 hr; format: functional; details: route intraperitoneal
Rattus norvegicus [26] = experiment: Effect on spontaneous pain in Sprague-Dawley rat CCI model assessed as duration of paw withdrawal at 100 mg/kg, ip after 2.5 hrs; format: functional; details: route intraperitoneal; how it was run: as §5
Mus musculus [27] = experiment: Neurotoxicity in Swiss Albino mouse at 300 mg/kg, ip after 4 hrs by rotarod test; format: functional, organism-based; set-up: dose 300 mg/kg; how it was run: as §8
Rattus norvegicus [28] = experiment: Effect on spontaneous pain in Sprague-Dawley rat CCI model assessed as duration of paw withdrawal at 100 mg/kg, ip after 0.5 hr; format: functional; details: route intraperitoneal; how it was run: as §7
Rattus norvegicus [29] = experiment: Anti-cold allodynia effect in Sprague-Dawley rat SNL model assessed as duration of paw withdrawal 100 mg/kg, ip after 2.5 hrs; format: functional; details: route intraperitoneal; how it was run: as §1
Rattus norvegicus [30] = experiment: Antihyperalgesic effects in Sprague-Dawley rat CCI model assessed as duration of paw withdrawal at 100 mg/kg, ip after 1.5 hrs; format: functional; details: route intraperitoneal
Rattus norvegicus [31] = experiment: Effect on spontaneous pain in Sprague-Dawley rat SNL model assessed as duration of paw withdrawal at 100 mg/kg, ip after 1.5 hrs; format: functional; details: route intraperitoneal; how it was run: as §2
Mus musculus [32] = experiment: Anticonvulsant activity in Swiss Albino mouse at 300 mg/kg, ip after 0.5 hr by scPIC test; format: functional, organism-based; set-up: dose 300 mg/kg; how it was run: as §4
Rattus norvegicus [33] = experiment: Anti-cold allodynia effect in Sprague-Dawley rat SNL model assessed as duration of paw withdrawal 100 mg/kg, ip after 0.5 hr; format: functional; details: route intraperitoneal; how it was run: as §1
Rattus norvegicus [34] = experiment: Antihyperalgesic effects in Sprague-Dawley rat CCI model assessed as duration of paw withdrawal at 100 mg/kg, ip after 0.5 hr; format: functional; details: route intraperitoneal
Rattus norvegicus [35] = experiment: Anti-dynamic allodynia effect in Sprague-Dawley rat SNL model assessed as latency to paw withdrawal 100 mg/kg, ip after 1 hr; format: functional; details: route intraperitoneal; how it was run: as §3
Mus musculus [36] = experiment: Analgesic activity in Swiss Albino mouse assessed as inhibition of acetic acid-induced writhing responses at 100 mg/kg, ip; format: functional; details: route intraperitoneal; how it was run: as §6

Compound: C/C(=N\NC(=O)NCCCC(=O)O)c1ccc(C)cc1
- Activity (Rattus norvegicus [1]): 23.9 s
- Activity (Rattus norvegicus [2]): 3.1 s
- Activity (Rattus norvegicus [3]): 12.4 s
- Activity (Mus musculus [4]): Active
- Activity (Rattus norvegicus [5]): 10.7 s
- Activity (Rattus norvegicus [6]): 10.9 s
- Activity (Rattus norvegicus [7]): 18.3 s
- Activity (Rattus norvegicus [8]): 10.9 s
- Activity (Rattus norvegicus [9]): 12.5 s
- Activity (Mus musculus [10]): 32.5
- Activity (Rattus norvegicus [11]): 21.8 s
- Activity (Mus musculus [12]): inactive
- Activity (Rattus norvegicus [13]): 12.02 s
- Activity (Rattus norvegicus [14]): 2.9 s
- Activity (Mus musculus [15]): inactive
- Activity (Rattus norvegicus [16]): 11.1 s
- Activity (Mus musculus [17]): Active
- Activity (Mus musculus [18]): inactive
- Activity (Rattus norvegicus [19]): 12.9 s
- Activity (Mus musculus [20]): inactive
- Activity (Rattus norvegicus [21]): 22.2 s
- Activity (Mus musculus [22]): inactive
- Activity (Rattus norvegicus [23]): 4.2 s
- Activity (Rattus norvegicus [24]): 5.3 s
- Activity (Rattus norvegicus [25]): 13.2 s
- Activity (Rattus norvegicus [26]): 10.7 s
- Activity (Mus musculus [27]): inactive
- Activity (Rattus norvegicus [28]): 23.9 s
- Activity (Rattus norvegicus [29]): 14.3 s
- Activity (Rattus norvegicus [30]): 9.6 s
- Activity (Rattus norvegicus [31]): 6.4 s
- Activity (Mus musculus [32]): Active
- Activity (Rattus norvegicus [33]): 27.2 s
- Activity (Rattus norvegicus [34]): 27.3 s
- Activity (Rattus norvegicus [35]): 9.1 s
- inhibition in vivo at 100 mg/kg (Mus musculus [36]): 82%
